ZTA counter: ZTA (EBV) inhibition in EBNA-1 counter-screen; ZTA-DNA binding, fluorescence polarization; inhibition, % at 11 µM; 320,000 tested, 0.15% active; AID 2234; in the data active means inhibition above about 33%
Target sequence (P03206 whole entry, looked up): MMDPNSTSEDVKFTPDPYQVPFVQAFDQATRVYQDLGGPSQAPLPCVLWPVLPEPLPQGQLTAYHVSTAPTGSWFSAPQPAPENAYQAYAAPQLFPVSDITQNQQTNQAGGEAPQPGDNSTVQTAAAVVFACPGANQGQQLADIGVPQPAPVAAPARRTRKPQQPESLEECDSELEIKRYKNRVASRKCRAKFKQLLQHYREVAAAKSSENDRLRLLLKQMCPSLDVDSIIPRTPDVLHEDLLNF
eIF4H inh: inhibitors of RNA binding by human eIF4H | Q15056 | 290,000 tested, 0.94% active | inhibition, % at 35 µM | AID 2012 | eIF4H fluorescence polarization binding assay;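 further: calls also rest on retests at 20 µM and on dose response follow-up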
PABP polyA inh: blocks human PABP binding to poly(A) RNA; fluorescence polarization; 290,000 tested, 1% active; P11940; inhibition, % at 35 µM;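 further: calls also rest on retests at 20 µM and on dose response follow-up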
HCV NS3 hel inh: HCV NS3 helicase inhibition. NS3 helicase DNA unwinding, Cy5 molecular beacon fluorescence. inhibition, % at 10.9 µM. 290,000 tested, 0.56% active. AID 1800;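 active means inhibition above the mean of all tested compounds plus 3 SD, set per campaign, cut at about 35% in these data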;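 further: 0% = DMSO wells and 100% = thioflavine S control wells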
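Measured by: Cy5 fluorescence, 0 and 60 min reads / Assay system: NS3 helicase fragment of HCV / Control set: low DMSO, high thioflavine S at 110 µM / Times: 1 h reaction at 25 °C, ATP-initiated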
MLLE-PAM2 inh: blocks PAM2 peptide binding to the PABP1 MLLE domain | GST-MLLE / FITC-PAM2 fluorescence polarization | inhibition, % at 20 µM | P11940 | AID 588489 | 360,000 tested, 0.36% active; in the data active means inhibition above about 35%, passing the limit was not always enough;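 further: plate controls were DMSO wells with GST-MLLE for no effect and wells lacking GST-MLLE protein for full effect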
EBNA-1 inhibitor: blocks EBNA-1 binding to DNA; EBNA-1 DNA binding, fluorescence polarization; inhibition, % at 14.8 µM; 300,000 tested, 0.34% active; AID 1950; in the data active means inhibition above about 28%
Starred values were filed as active, the others as inactive; ? = inconclusive; nt = not tested or not shown; + = active, no number. Shown are actives, neighbours in structure and some others; about 2.1% of the full set was active somewhere. Unless noted, how the calls were made is not given here.

SMILES	ZTA counter	eIF4H inh	PABP polyA inh	HCV NS3 hel inh	MLLE-PAM2 inh	EBNA-1 inhibitor
O=C(O)CSc1c(-c2ccccc2)c2cc(Cl)ccc2[nH]c1=O	-3	-3	-4	8	1	3
CCCCc1c(C)nc2ccccc2c1SCCC(=O)O	10	9.8*	85	11	-2	-10
CCOC(=O)c1nc2sc3c(c2c(=O)[nH]1)CCCC3	13	?	5.5*	2	-6	11
S=C(NCc1ccncc1)Nc1ccc(Br)cc1Cl	7	0	-7	-5	25	2
O=c1[nH]c2cc3c(cc2cc1CN(Cc1cccs1)Cc1nnnn1Cc1ccco1)OCCO3	8	38*	52*	7	26	-6
CCN(CCN(C)C)C(=O)Cn1ncc2c1-c1cc(C)ccc1OC2	19	-6	-8	-1	17	18
Cn1c(=O)oc2cc(S(=O)(=O)N3CCN(c4ccc(F)cc4)CC3)ccc21	3	28	6	-4	-6	-4
O=C(N/C(=C\c1ccco1)C(=O)N1CCCC1CO)c1ccccc1 (stereo not given)	4	18	23	16	34*	-4
COc1cc(C)c(CNc2ccc(OC)c(OC)c2)cc1C	-2	63*	81*	-10	nt	17
Nc1cc2c3c(cccc3c1)C(=O)N(CCN1CCCC1)C2=O	-1	114*	77*	-3	74	-14
CC(C)(C)S(=O)(=O)c1cnc2c(S(=O)(=O)c3ccccc3)cnn2c1N	6	4	5	7	-5	-1
Cc1cccc(NC(=O)CSc2ncnc3sc(C)c(C)c23)n1	nt	-6	30	6	-29	nt
Cc1cc(C)n(CC(=O)NNC(=O)CCCOc2ccc(Cl)cc2C)n1	-4	-10	-3	6	8	-5
O=S(=O)(NC1CC1)c1ccc(S(=O)(=O)N2CCc3ccccc32)cc1	6	3	6	-1	-1	4
Cc1cccc(NC(=O)CSc2ccc(-c3ccco3)nn2)c1C	-23	78*	15*	11	13	-3
CCOc1c(Br)cc(/C=C(\C#N)C(=O)NC2CC2)cc1OC	-1	28	1	20	5	9
CCOC(=O)C1CCN(C(=O)COC(=O)c2nn(C)c(=O)c3ccccc23)CC1	-3	nt	nt	nt	-14	0
CCCn1c2ccccc2c2cnn(CC(=O)NC3CCN(Cc4ccccc4)CC3)c(=O)c21	-1	4	0	-22	-1	6
O=C1NC(=O)C(CC(=O)N(Cc2cccs2)C2(C(=O)NC3CCCCC3)CCCCC2)N1 (stereo not given)	3	+	52*	-3	7	-7
CC(=O)Oc1cccc(/C=c2\sc3nc(-c4ccco4)nn3c2=O)c1	4	18	6	24	16	4
CN1CCN(C(=S)NC(=O)c2ccccc2Cl)CC1	-3	0	11	-2	28	-3
O=C(O)c1cc(-c2ccco2)nc2ccccc12	-15	82*	60*	20	53*	-2
CC(C)C(=O)NC(=S)Nc1c(Cl)ccc2nsnc12	13	79*	73*	-3	18	-9
COC(=O)C(/C=N/OCc1ccc([N+](=O)[O-])cc1)NC(=O)c1ccccc1 (stereo not given)	2	?	+	4	4	-7
CCOC(=O)c1ccc(-n2ccnc2)c(NC(=O)c2ccc(C(C)(C)C)cc2)c1	-10	-14	5	-13	0	-8
SMILES	ZTA counter	eIF4H inh	PABP polyA inh	HCV NS3 hel inh	MLLE-PAM2 inh	EBNA-1 inhibitor
COC(=O)C1=COC(OC2OC(CO)C(O)C(O)C2O)C2C1C=CC2(O)CO (stereo not given)	10	89*	62*	nt	-1	1
COc1cc(-c2nnc(SCC(=O)NC3CCS(=O)(=O)C3)o2)cc(OC)c1OC (stereo not given)	4	1	13	2	-8	-3
Cc1cc(C(=O)COC(=O)c2ccc(O)cc2)c(C)n1Cc1ccco1	-9	74*	+	-3	-15	11
C#CCN1C(=O)S/C(=C\c2ccc(-c3ccc(C(=O)O)cc3C)o2)C1=O	24	76*	72*	31	4	4
Cc1ccc(-c2cc(C(=O)NCc3ccco3)c3ccccc3n2)o1	-13	86*	28*	22	16	-14
O=C(NC(=S)Nc1cccc(NC(=S)NC(=O)c2ccco2)n1)c1ccco1	-3	9	27	-2	14	-6
O=C(Nc1ccc(S(=O)(=O)NCC2CCCO2)cc1)C1CC(=O)N(c2ccccc2)C1 (stereo not given)	1	-9	15	6	-1	-7

Bioassay records (PubChem BioAssay)
